Measured values from ChEMBL document CHEMBL1781911, “Verrucamides A-D, antibacterial cyclopeptides from Myrothecium verrucaria” (J Nat Prod, 2011).
≈ marks a conversion by molar mass, not a printed value. Square brackets hold non-standard residues; d marks the D form. Peptide text beside a SMILES is read from it. NMeT = CN[C@H](C(=O)O)[C@@H](C)O; aIle = CC[C@@H](C)[C@H](N)C(=O)O; dNMeF = CN[C@H](Cc1ccccc1)C(=O)O; NMeV = CN[C@H](C(=O)O)C(C)C; NMeS = CN[C@@H](CO)C(=O)O; dNMeA = CN[C@H](C)C(=O)O

Test system: Staphylococcus aureus
Assay: Antibacterial activity against Staphylococcus aureus Col CGMCC 1.2465 after 24 hrs by NCCLS […] method
Type: functional, organism-based
Settings: COL CGMCC 1.2465, 24 h
How it was run: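 Broth microdilution in triplicate per NCCLS guidance; strain grown in Mueller-Hinton broth, 3-4 colonies cultured at 37 °C for 24 h, final inoculum 10^6 cells/mL in MHB. Samples from 10 mg/mL DMSO stocks, serially diluted; ampicillin positive control. Incubated 37 °C for 24 h, growth read as absorbance at 595 nm.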

IC50 | MIC | Structure (SMILES)
0.09 µg/mL (≈ 0.258 µM) | 0.625 µg/mL (≈ 1.79 µM) | CC1(C)S[C@@H]2[C@H](NC(=O)[C@H](N)c3ccccc3)C(=O)N2[C@H]1C(=O)O [AMPICILLIN]
4.45 µg/mL (≈ 3.17 µM) | 10 µg/mL (≈ 7.13 µM) | CC[C@@H](C)[C@H]1C(=O)N[C@@H](CO)C(=O)N[C@@H](C(C)C)C(=O)N(C)[C@H](Cc2ccccc2)C(=O)NCC(=O)N[C@@H](C(C)C)C(=O)N(C)[C@@H]([C@@H](C)O)C(=O)N[C@@H](C(C)C)C(=O)N(C)[C@@H]([C@@H](C)O)C(=O)N[C@@H](C(C)C)C(=O)N(C)[C@H](C)C(=O)NCC(=O)N[C@@H](C(C)C)C(=O)N(C)[C@@H](CO)C(=O)N1C [VERRUCAMIDE C]
9.09 µg/mL (≈ 6.55 µM) | 40 µg/mL (≈ 28.8 µM) | CC(C)[C@@H]1NC(=O)[C@H]([C@@H](C)O)N(C)C(=O)[C@H](C(C)C)NC(=O)[C@H]([C@@H](C)O)N(C)C(=O)[C@H](C(C)C)NC(=O)CNC(=O)[C@@H](Cc2ccccc2)N(C)C(=O)[C@H](C(C)C)NC(=O)[C@H](CO)NC(=O)[C@H](C(C)C)N(C)C(=O)[C@H](CO)N(C)C(=O)[C@H](C(C)C)NC(=O)CNC(=O)[C@@H](C)N(C)C1=O [VERRUCAMIDE D]

The remaining lines, values behind:

Structure (SMILES) | IC50 | MIC
CC[C@@H](C)[C@@H]1NC(=O)CNC(=O)[C@@H](C)N(C)C(=O)[C@H](C(C)C)NC(=O)[C@H]([C@@H](C)O)N(C)C(=O)[C@H](C(C)C)NC(=O)[C@H]([C@@H](C)O)N(C)C(=O)[C@H](C(C)C)NC(=O)CNC(=O)[C@@H](Cc2ccccc2)N(C)C(=O)[C@H](C(C)C)NC(=O)[C@H](CO)NC(=O)[C@H]([C@H](C)CC)N(C)C(=O)[C@H](CO)N(C)C1=O [VERRUCAMIDE A] | 3.59 µg/mL (≈ 2.54 µM) | 10 µg/mL (≈ 7.06 µM)
CC[C@@H](C)[C@@H]1NC(=O)CNC(=O)[C@@H](C)N(C)C(=O)[C@H](C(C)C)NC(=O)[C@H]([C@@H](C)O)N(C)C(=O)[C@H](C(C)C)NC(=O)[C@H]([C@@H](C)O)N(C)C(=O)[C@H](C(C)C)NC(=O)CNC(=O)[C@@H](Cc2ccccc2)N(C)C(=O)[C@H](C(C)C)NC(=O)[C@H](CO)NC(=O)[C@H](C(C)C)N(C)C(=O)[C@H](CO)N(C)C1=O [VERRUCAMIDE B] (cyclo(GV[NMeT]V[NMeT]V[dNMeA]G[aIle][NMeS][NMeV]SV[dNMeF])) | 5.31 µg/mL (≈ 3.79 µM) | 20 µg/mL (≈ 14.3 µM)
